Data set [1] deals with Acanthamoeba castellanii. The experiment in a line: Antiamoebic activity against Acanthamoeba castellanii T4 genotype ATCC 50492 trophozites assessed as reduction in viable cells at 100 ug/ml incubated for 24 hrs by trypan blue staining based hemocytometric method relative to control. It is filed as functional. The note with it: T4 genotype ATCC 50492, 24 h. Summed up: (§1)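 Trophozoites from PYG cultures at 30 °C were detached on ice and resuspended in PBS. They were exposed at 5×10^5 per well in RPMI-1640 at 30 °C for 24 h, stained with 0.1% Trypan blue for 5 min, and unstained cells were counted by hemocytometer. Untreated cells were the negative control and chlorhexidine the positive control. Significance was tested against methanol solvent. Duplicates; mean ± SE.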

For data set [2], the system named is Acanthamoeba castellanii. The experiment in a line: Inhibition of Acanthamoeba castellanii T4 genotype ATCC 50492 excystation at 100 ug/ml incubated with pre-formed cysts for 72 hrs by hemocytometric method. It is filed as functional, organism-based. Summed up:
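Cysts were formed by plating 1×10^6 trophozoites on 1.5% non-nutrient agar at 30 °C for up to 2 weeks, then scraped into PBS. 1×10^5 cysts were incubated with compound in PYG at 30 °C for 72 h, and emerging trophozoites were counted by hemocytometer. Duplicates; mean ± SE; two-tailed two-sample t-test.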

Data set [3] has as its system Acanthamoeba castellanii. In words: Antiamoebic activity against Acanthamoeba castellanii T4 genotype ATCC 50492 infected in human HaCaT cells assessed as reduction in amoeba-induced host cell cytopathogenicity at 100 ug/ml preincubated with amoeba for 2 hrs followed by incubation of suspension with host cell for 24 hrs by LDH release assay relative to control. It is filed as functional. Particulars: T4 genotype ATCC 50492, HaCaT. A digest of the protocol:
(§2)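 Amoebae were pretreated with compound for 2 h at 30 °C, pelleted at 3000g for 5 min, and resuspended in fresh RPMI-1640 to remove compound. They were then added to HaCaT monolayers for 24 h at 37 °C in 5% CO2. Supernatant LDH was read at 492 nm. % cytotoxicity was calculated against untreated and 0.1% Triton X-100 lysed cells. Duplicates; mean ± SE.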
In general terms: Cytopathic effects are the visible damage that an infection or toxin causes in cultured cells.

Data set [4] concerns Acanthamoeba castellanii. The experiment in a line: Antiamoebic activity against Acanthamoeba castellanii T4 genotype ATCC 50492 trophozites assessed as reduction in viable cells at 50 ug/ml incubated for 24 hrs by trypan blue staining based hemocytometric method relative to control. It is filed as functional. Particulars: T4 genotype ATCC 50492, 24 h. Summed up: as §1
Data set [5] deals with HaCaT. The experiment in a line: Cytotoxicity against human HaCaT cells at 100 ug/ml incubated for 24 hrs by LDH release assay. It is filed as cell-based. Summed up: (§3)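 HaCaT keratinocytes were grown in RPMI-1640 with 10% FBS and Nu-serum and seeded to a monolayer over 24 h. Compound was applied for 24 h at 37 °C in 5% CO2, and LDH in the supernatant was measured. Medium alone gave the baseline and 0.1% Triton X-100 gave total lysis. Duplicates; mean ± SE.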
A general note: LDH in the medium is a marker of cell lysis.

Data set [6] concerns Acanthamoeba castellanii. In words: Antiamoebic activity against Acanthamoeba castellanii T4 genotype ATCC 50492 assessed as increase in pore formation at 100 ug/ml incubated for 2 hrs by FE-SEM analysis. It is filed as functional, organism-based. A digest of the protocol:
(§4)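 Trophozoites were treated with compound, then fixed on glass coverslips in 2.5% glutaraldehyde in PBS at 4 °C for 2 h. Samples were dehydrated through 50–100% ethanol, air-dried and sputter-coated with platinum. Surface morphology was imaged by FESEM at several scales, with untreated amoebae for comparison.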

In data set [7] the test system is Acanthamoeba castellanii. The experiment in a line: Antiamoebic activity against Acanthamoeba castellanii T4 genotype ATCC 50492 assessed as increase in surface disintegration at 100 ug/ml incubated for 2 hrs by FE-SEM analysis. It is filed as functional, organism-based. A digest of the protocol:
as §4

Data set [8] has as its system Acanthamoeba castellanii. In words: Antiamoebic activity against Acanthamoeba castellanii T4 genotype ATCC 50492 infected in human HaCaT cells assessed as reduction in amoeba-induced host cell cytopathogenicity at 100 ug/ml preincubated with amoeba for 2 hrs followed by incubation of suspension with host cell for 24 hrs by LDH release assay. It is filed as functional, organism-based. Summed up: as §2

Data set [9] has as its system Acanthamoeba castellanii. The experiment in a line: Inhibition of Acanthamoeba castellanii T4 genotype ATCC 50492 trophozites encystation at 100 ug/ml incubated for 72 hrs by hemocytometric method. It is filed as functional, organism-based. A digest of the protocol: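 5×10^5 trophozoites in PBS were pretreated with compound for 15 min at room temperature. They were then transferred into encystation medium (50 mM MgCl2, 10% glucose) at 30 °C for 72 h. Trophozoites were lysed with 0.25% SDS for 10 min, and SDS-resistant cysts were counted by hemocytometer. Duplicates; mean ± SE; two-tailed t-test.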

In data set [10] the test system is HaCaT. The experiment in a line: Cytotoxicity against human HaCaT cells at 100 ug/ml incubated for 24 hrs by LDH release assay relative to control. It is filed as cell-based. Summed up:
as §3

Data set [11] deals with Acanthamoeba castellanii. In words: Antiamoebic activity against Acanthamoeba castellanii T4 genotype ATCC 50492 trophozites assessed as reduction in viable cells at 100 ug/ml incubated for 24 hrs by trypan blue staining based hemocytometric method. It is filed as functional, organism-based. Summed up:
as §1

The structures appear in SMILES notation. Calls of active or inactive are those of the source. The rule behind the calls is not given here. Where only a bound is given, the exact number is not on record here.

Results on 16 molecules are retold here after ChEMBL document CHEMBL4359881, “Novel antiacanthamoebic compounds belonging to quinazolinones” (Eur J Med Chem, 2019).

For `Cc1cccc2c(=O)n(-c3ccc(F)cc3)cnc12`, the inhibition at 100 µg/mL in the data set with Acanthamoeba castellanii [1] was over 80%; with Acanthamoeba castellanii [3] it was 100%. The inhibition entry in the data set on Acanthamoeba castellanii [2] is “Active”. For the same molecule, the inhibition at 50 µg/mL in the data set with Acanthamoeba castellanii [4] is over 60%. For the same molecule, the Activity result in the data set with HaCaT [5] is given as “Non-Toxic”. The outcome with Acanthamoeba castellanii [6] and with Acanthamoeba castellanii [7] was Active.

Regarding `Cc1cccc2c(=O)n(-c3cccc(Cl)c3)cnc12`, the inhibition result in the data set on Acanthamoeba castellanii [8] and with Acanthamoeba castellanii [2] was “Active” throughout. Moreover, the inhibition at 100 µg/mL in the data set on Acanthamoeba castellanii [1] was over 50%. The inhibition at 50 µg/mL in the data set with Acanthamoeba castellanii [4] is over 50%. For the same molecule, in the data set on HaCaT [5], the Activity entry is on record as “Non-Toxic”.

On to `CSc1cccc(-n2cnc3c(C)cccc3c2=O)c1`, for which the inhibition entry in the data set on Acanthamoeba castellanii [8] and in the data set with Acanthamoeba castellanii [2] was “Active” in each case. The inhibition at 100 µg/mL in the data set on Acanthamoeba castellanii [1] was over 50%. The inhibition at 50 µg/mL in the data set with Acanthamoeba castellanii [4] was over 50%. Also, the Activity entry with HaCaT [5] is given as “Non-Toxic”.

With `Cc1cccc2c(=O)n(-c3ccc(F)cc3F)cnc12`, the inhibition entry in the data set on Acanthamoeba castellanii [8], with Acanthamoeba castellanii [9] and in the data set with Acanthamoeba castellanii [2] was “Active” each time. In addition, the inhibition at 100 µg/mL in the data set with Acanthamoeba castellanii [1] is over 50%. The inhibition at 50 µg/mL in the data set with Acanthamoeba castellanii [4] is over 50%. Moreover, the Activity entry in the data set on HaCaT [5] is recorded as “Non-Toxic”.

On to `Cc1cccc2c(=O)n(-c3ccccc3I)cnc12`, for which the inhibition at 100 µg/mL is over 80% in the data set on Acanthamoeba castellanii [1] and 100% in the data set with Acanthamoeba castellanii [3]. In addition, the inhibition entry in the data set with Acanthamoeba castellanii [9] and in the data set with Acanthamoeba castellanii [2] was “Active” each time. In the data set on Acanthamoeba castellanii [4], the inhibition at 50 µg/mL is over 60%. In the data set on HaCaT [10], the Activity is 8%.

On to `Cc1cccc2c(=O)n(-c3ccc(I)cc3)cnc12`, for which the figures for the inhibition at 100 µg/mL with Acanthamoeba castellanii [1] and in the data set on Acanthamoeba castellanii [3] were over 50% and 100%, respectively. Further, the inhibition result in the data set on Acanthamoeba castellanii [2] is “Active”. Also, in the data set on Acanthamoeba castellanii [4], the inhibition at 50 µg/mL was over 60%. In addition, in the data set with HaCaT [5], the Activity entry was “Non-Toxic”.

Regarding `Cc1ccc(-n2cnc3c(C)cccc3c2=O)cc1`, the inhibition entry with Acanthamoeba castellanii [8] and with Acanthamoeba castellanii [2] was “Active” in each case. For the same molecule, in the data set with Acanthamoeba castellanii [1], the inhibition at 100 µg/mL was over 50%. Besides, in the data set on Acanthamoeba castellanii [4], the inhibition at 50 µg/mL was over 50%. In the data set on HaCaT [5], the Activity result is reported as “Non-Toxic”. Moreover, the outcome in the data set on Acanthamoeba castellanii [6] and in the data set with Acanthamoeba castellanii [7] was Active.

Take `Cc1cccc2c(=O)n(-c3cccc(F)c3)cnc12`: the inhibition result in the data set on Acanthamoeba castellanii [8] and with Acanthamoeba castellanii [2] was “Active” each time. In addition, the inhibition at 100 µg/mL in the data set on Acanthamoeba castellanii [1] was over 80%. Moreover, the inhibition at 50 µg/mL in the data set on Acanthamoeba castellanii [4] was over 50%. In addition, in the data set on HaCaT [5], the Activity result is recorded as “Non-Toxic”.

For `COc1ccc(OC)c(-n2cnc3c(C)cccc3c2=O)c1`, the inhibition result with Acanthamoeba castellanii [8] and in the data set with Acanthamoeba castellanii [2] was “Active” each time. For the same molecule, the inhibition at 100 µg/mL in the data set on Acanthamoeba castellanii [1] is over 50%. In the data set with Acanthamoeba castellanii [4], the inhibition at 50 µg/mL is over 50%. In addition, the Activity result in the data set on HaCaT [5] is “Non-Toxic”.

With `Cc1ccccc1-n1cnc2c(C)cccc2c1=O`, the inhibition at 100 µg/mL in the data set on Acanthamoeba castellanii [1] was over 50%; in the data set with Acanthamoeba castellanii [3], 100%. For the same molecule, the inhibition result in the data set with Acanthamoeba castellanii [9] and with Acanthamoeba castellanii [2] was “Active” throughout. In the data set on Acanthamoeba castellanii [4], the inhibition at 50 µg/mL was over 50%. Besides, in the data set with HaCaT [5], the Activity result is “Non-Toxic”.

On to `N=C(NCCCCCCNC(=N)NC(=N)Nc1ccc(Cl)cc1)NC(=N)Nc1ccc(Cl)cc1`, for which the inhibition result in the data set on Acanthamoeba castellanii [2] is “Active”.

With `Cc1cccc2c(=O)n(-c3ccc(Cl)cc3)cnc12`, the inhibition entry in the data set on Acanthamoeba castellanii [8] and in the data set with Acanthamoeba castellanii [2] was “Active” each time. Moreover, the inhibition at 100 µg/mL in the data set with Acanthamoeba castellanii [1] is over 50%. In the data set with Acanthamoeba castellanii [4], the inhibition at 50 µg/mL is over 50%. The Activity entry in the data set on HaCaT [5] is “Non-Toxic”.

Regarding `Cc1cc(C)cc(-n2cnc3c(C)cccc3c2=O)c1`, the inhibition result in the data set with Acanthamoeba castellanii [8] and in the data set with Acanthamoeba castellanii [2] was “Active” throughout. The inhibition result in the data set with Acanthamoeba castellanii [11] is “inactive”. For the same molecule, the Activity result with HaCaT [5] is “Non-Toxic”.

`Cc1cccc2c(=O)n(-c3cccc(Br)c3)cnc12`: the inhibition entry in the data set on Acanthamoeba castellanii [8] and in the data set on Acanthamoeba castellanii [2] was “Active” each time. Further, the inhibition at 100 µg/mL with Acanthamoeba castellanii [1] was over 50%. Besides, in the data set on Acanthamoeba castellanii [4], the inhibition at 50 µg/mL was over 50%. In the data set with HaCaT [10], this molecule registered an Activity of 11%.

For `COc1ccc(-n2cnc3c(C)cccc3c2=O)cc1`, the inhibition result in the data set with Acanthamoeba castellanii [8] and with Acanthamoeba castellanii [2] was “Active” in each case. The inhibition at 100 µg/mL in the data set on Acanthamoeba castellanii [1] was over 50%. Also, the inhibition at 50 µg/mL in the data set with Acanthamoeba castellanii [4] is over 50%. For the same molecule, the Activity result in the data set on HaCaT [5] was “Non-Toxic”.

`Cc1cccc2c(=O)n(-c3ccc(Br)cc3)cnc12`: the inhibition result with Acanthamoeba castellanii [8] and in the data set with Acanthamoeba castellanii [2] was “Active” in each case. In addition, the inhibition at 100 µg/mL in the data set on Acanthamoeba castellanii [1] was over 50%. Moreover, the inhibition at 50 µg/mL in the data set on Acanthamoeba castellanii [4] was over 50%. For the same molecule, in the data set on HaCaT [5], the Activity entry was “Non-Toxic”.

By inhibition is commonly meant the relative decrease from the control value, in per cent.
